High-throughput results deposited in PubChem by several laboratories.
HCV NS3 hel inh = blocks Hepatitis C virus NS3 helicase unwinding. NS3 helicase DNA unwinding, Cy5 molecular beacon fluorescence. AID 1800. inhibition, % at 10.9 µM. 290,000 compounds, 0.56% hits;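 active = inhibition above the mean of all tested compounds plus 3 SD, set per campaign, cut at about 35% in these data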
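Material: hepatitis C virus NS3 helicase domain fragment enzyme; measured by: Cy5 fluorescence, 0 and 60 min reads; control set: DMSO and thioflavine S; incubation: 60 min unwinding reaction at 25 °C after ATP addition; read-out basis: % inhibition from 60/0 min fluorescence ratio, DMSO 0%, thioflavine S 100%; repeats: singlicate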
eIF4H inh = inhibitors of RNA binding by human eIF4H. eIF4H fluorescence polarization binding assay. Q15056. inhibition, % at 35 µM. AID 2012. 290,000 compounds, 0.94% hits; call rule not given here;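 also: calls also rest on retests at 20 µM and on dose response follow-up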
HCV core dimer = blocks dimerization of HCV core protein | TR-FRET GST/Flag-core106 dimerization, 1536-well | inhibition, % at 5 µM | 300,000 compounds, 0.33% hits;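 active = inhibition above the mean of all tested compounds plus 3 SD, set per screening campaign, cut at about 45% in these data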
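System: GST-tagged and Flag-tagged HCV core protein residues 1-106 / Input: core106 proteins, GST 13.5 nM and Flag 17 nM / Buffer or medium: KF-containing HEPES buffer, pH 7.45, DTT, CHAPS, BSA / Probe or stimulus: Eu-anti-GST and XL665-anti-Flag labelled anti-tag antibodies / Schedule: 4 h, 22.5 °C incubation / Technique: TR-FRET 671 and 617 nm emission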
DNA FID counter-1 = counter-screen for HCV NS3 helicase inhibitors: DNA intercalator displacement | AID 1845 | inhibition, % at 7.9 µM | DNA fluorescent intercalator displacement, fluorescence | 290,000 compounds, 0.17% hits;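 also: higher means more ethidium bromide displaced from hairpin DNA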
PABP FP inh = blocks human PABP binding to poly(A) RNA. fluorescence polarization. inhibition, % at 35 µM. 290,000 compounds, 1% hits; call rule not given here;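 also: calls also rest on retests at 20 µM and on dose response follow-up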
PABP1 MLLE inh = blocks PAM2 peptide binding to the PABP1 MLLE domain | 360,000 compounds, 0.36% hits | GST-MLLE / FITC-PAM2 fluorescence polarization | P11940 | inhibition, % at 20 µM; in the data active = inhibition above about 35%, passing the limit was not always enough
NS3 hel confirm = confirmation of Hepatitis C virus NS3 helicase inhibitors. shares compounds with HCV NS3 hel inh. AID 1943. 1,600 compounds, 31% hits. NS3 helicase DNA unwinding, Cy5 molecular beacon fluorescence. inhibition, % at 10.9 µM;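 active = inhibition above the mean of all tested compounds plus 3 SD, cutoff set per campaign, cut at about 36% in these data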
DNA FID counter-2 = displaces DNA intercalator in HCV helicase counter-screen; shares compounds with HCV NS3 hel inh; inhibition, % at 7.9 µM; 1,600 compounds, 4% hits; DNA fluorescent intercalator displacement, fluorescence;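 also: higher means more displacement of ethidium bromide from the DNA hairpin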
Each line names hits and unclear results; the compound was inactive in the other large screens (follow-up assays come after a bar, where shown). Sampled rows, rich in hits. Any-hit rate of the full collection: about 2%. Rule as the data show it, unless noted: active = inhibition above about 37%; inactive = the rest.

COc1ccc(-c2nc3ccc(Br)cn3c2Cc2ccsc2)cc1OC	none (no result: HCV NS3 hel inh, eIF4H inh, HCV core dimer, DNA FID counter-1, PABP FP inh)
O=C1c2ccccc2S(=O)(=O)c2cc(N3CCc4ccccc4C3)ccc21	none (no result: HCV NS3 hel inh, eIF4H inh, DNA FID counter-1, PABP FP inh, PABP1 MLLE inh)
Nc1nc(-c2ccco2)c(-c2ccco2)s1	HCV NS3 hel inh 49, eIF4H inh inconclusive, PABP FP inh inconclusive, PABP1 MLLE inh 44 | NS3 hel confirm inactive | DNA FID counter-2 inactive
Cc1ccc(NC(=O)Nc2sc(=S)n(C)c2C)cc1	none
O=c1[nH]nc(CNc2ccc(C(F)(F)F)cc2)c2ccccc12	none
Nc1nc(-c2ccco2)cs1	HCV NS3 hel inh 37, eIF4H inh 79, PABP FP inh 66 | NS3 hel confirm inactive | DNA FID counter-2 inactive
CCOC(=O)C1=C(O)/C(=C\c2ccc(CNC(=O)C(=O)Nc3ccccc3)o2)N=C1C	HCV NS3 hel inh 40, eIF4H inh inconclusive, PABP FP inh inconclusive | NS3 hel confirm inactive | DNA FID counter-2 inactive
CCN(CC)c1ccc(/C=C(\C#N)c2nc(-c3cccs3)c(NC(C)=O)s2)cc1	HCV NS3 hel inh 45.5, eIF4H inh inconclusive (no result: HCV core dimer, PABP1 MLLE inh) | NS3 hel confirm inactive | DNA FID counter-2 inactive
CC1(C(=O)NS(=O)(=O)c2ccc(Cl)s2)CCN1C(=O)C1CCCCC1 (stereo unspecified)	none (no result: HCV NS3 hel inh, eIF4H inh, HCV core dimer, DNA FID counter-1, PABP FP inh)
CCOC(=O)c1c(S(=O)(=O)NCCc2ccc(OC)c(OC)c2)c(C)n(C)c1C	HCV NS3 hel inh 39.1 | NS3 hel confirm inactive | DNA FID counter-2 inactive
Cc1ccc(Nc2cccccc2=O)cc1	HCV NS3 hel inh 45.2 | NS3 hel confirm inactive | DNA FID counter-2 inactive
O=C(O)c1cccc(-n2cccc2C=C2C(=O)c3ccccc3C2=O)c1	none
CCCOc1cc(N)ccc1C(=O)OCCN(CC)CC	none (no result: HCV NS3 hel inh, eIF4H inh, DNA FID counter-1, PABP FP inh)
COc1ccccc1N(C)c1cc2c(c3c1ccn3C)C1CCC2O1 (stereo unspecified)	none (no result: HCV NS3 hel inh, eIF4H inh, HCV core dimer, DNA FID counter-1, PABP FP inh)
CCN(CC)CC(=O)Nc1ccc(-c2nc3cc(NC(=O)CN(CC)CC)ccc3o2)cc1	none
O=C1NC(=O)C(=CC=Cc2ccccc2)S1	none (no result: HCV NS3 hel inh, eIF4H inh, HCV core dimer, DNA FID counter-1, PABP FP inh)
Cc1ccc(-c2c(C#N)c(N)nc3c2CCCC3)o1	none
O=C(c1ccco1)N1CCN(C(=O)c2[nH]ncc2[N+](=O)[O-])CC1	HCV NS3 hel inh 37 | NS3 hel confirm inactive | DNA FID counter-2 inactive
CC(=O)c1ccc(OC(=O)/C=C/c2ccccc2)cc1	HCV NS3 hel inh 38.6 | NS3 hel confirm inactive | DNA FID counter-2 inactive
Cc1cc(C)cc(NC(=O)C2CCN(S(=O)(=O)c3ccc4c(c3)NC(=O)C(C)S4)CC2)c1 (stereo unspecified)	HCV NS3 hel inh 42.9 | NS3 hel confirm inactive | DNA FID counter-2 inactive
CCCCCCN1C[C@@H](O)[C@H](n2cc(COC(=O)c3ccccc3)nn2)C[C@@H]1c1ccc(C)cc1	none (no result: HCV NS3 hel inh, eIF4H inh, HCV core dimer, DNA FID counter-1, PABP FP inh)
COc1ccc2oc(C(=O)NCCN3CCOCC3)c(C)c2c1OC	none
C=CCOc1ccc(C2/C(=C(\O)c3ccc4c(c3)OCCO4)C(=O)C(=O)N2CCCN2CCOCC2)cc1 (stereo unspecified)	HCV NS3 hel inh 50 | NS3 hel confirm inactive | DNA FID counter-2 inactive
Cc1cc(C)c2nc(NC(=O)CN3C(=O)NC4(CCCC4)C3=O)sc2c1	none (no result: HCV NS3 hel inh, eIF4H inh, DNA FID counter-1, PABP FP inh)
Cn1c2ccccc2c2cc(/C=N/NC(=O)c3cc(O)ccc3O)ccc21	HCV NS3 hel inh 69.4, eIF4H inh 86.0, PABP FP inh 73.7 | NS3 hel confirm inactive | DNA FID counter-2 inactive
